In ChEMBL document CHEMBL1154728, “Synthesis of nitroimidazole derived oxazolidinones as antibacterial agents” (Eur J Med Chem, 2010):
≈ marks a conversion by molar mass, not a printed value.

Legend:
[1] = tested on: Staphylococcus aureus; assay: Antibacterial activity against […] Staphylococcus aureus ATCC 25923 after 24 hrs by spectrophotometry; type: functional; conditions: ATCC 25923, 24 h
Summary of the method: (§1)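 Strains grown on nutrient agar at 37 °C for 24 h, then suspended in normal saline with 0.05% Tween 20 at about […] cells/mL (0.5 McFarland). Broth microdilution in Mueller Hinton broth per NCCLS. DMSO stock 1 mg/mL diluted into broth, then two-fold serial dilutions. Plates incubated at 35 °C in a moist, dark chamber. MIC read spectrophotometrically at 24 h.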

[2] = tested on: Bacillus cereus; assay: Antibacterial activity against Bacillus cereus MTCC 430 after 24 hrs by spectrophotometry; type: functional; conditions: MTCC 430, 24 h
Summary of the method: (§2)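 Strains grown on nutrient agar at 37 °C for 24 h, suspended in normal saline with 0.05% Tween 20 to about […] cells/mL (0.5 McFarland). Broth microdilution per NCCLS in Mueller Hinton broth. Compounds dissolved in DMSO at 1 mg/mL (stock), serially two-fold diluted. Growth, drug and negative controls included. Incubation at 35 °C, moist and dark; MIC read spectrophotometrically at 24 h.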

[3] = tested on: Staphylococcus aureus; assay: Antibacterial activity against […] Staphylococcus aureus ATCC 29213 after 24 hrs by spectrophotometry; type: functional; conditions: ATCC 29213, 24 h; summary of the method: as §1
[4] = tested on: Enterococcus faecalis; assay: Antibacterial activity against Enterococcus faecalis MTCC439 after 24 hrs by spectrophotometry; type: functional; conditions: MTCC439, 24 h; summary of the method: as §2
[5] = tested on: Streptococcus pyogenes; assay: Antibacterial activity against Streptococcus pyogenes after 24 hrs by spectrophotometry; type: functional; summary of the method: as §2
[6] = tested on: Klebsiella pneumoniae; assay: Antibacterial activity against Klebsiella pneumoniae ATCC 27736 after 24 hrs by spectrophotometry; type: functional; conditions: ATCC 27736, 24 h; summary of the method: as §2
[7] = tested on: Staphylococcus aureus; assay: Antibacterial activity against methicillin resistant Staphylococcus aureus ATCC 70069 after 24 hrs by spectrophotometry; type: functional; conditions: ATCC 70069, 24 h; summary of the method: as §1
[8] = tested on: L929; assay: Cytotoxicity against mouse L929 cells assessed as change in morphology at 50 ug/ml after 24 hrs by phase contrast microscopy; type: cell-based; conditions: l929, 24 h
Summary of the method: (§3)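 L929 fibroblasts in DMEM under 5% CO₂, switched to serum-free DMEM at 90% confluency, then exposed to compound for 24 h. Cells were fixed in the wells and stained with Giemsa for 30 min at 37 °C. Morphology was examined by phase contrast microscopy against untreated control cells.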

[9] = tested on: L929; assay: Cytotoxicity against mouse L929 cells assessed as cell viability after 24 hrs by MTT assay; type: cell-based; conditions: l929, 24 h
Summary of the method: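 Mouse fibroblast L929 cells seeded at 1 × 10³ cells per well in DMEM under humidified 5% CO₂. Medium switched to serum-free DMEM at 90% confluency (5 h). Cells exposed 24 h to a two-fold series ([…], then 12.5 down to 0.09). MTT read-out: absorbance at 570 minus 630 nm taken as the viability index.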

[10] = tested on: L929; assay: Cytotoxicity against mouse L929 cells assessed as change in morphology at 0.09 ug/ml after 24 hrs by phase contrast microscopy; type: cell-based; conditions: l929, 24 h; summary of the method: as §3

## CC(=O)NC[C@H]1CN(c2ccc(N3CCN(CCn4ccnc4[N+](=O)[O-])CC3)c(F)c2)C(=O)O1
[1]
  MIC: 12.5 µg/mL (≈ 26.3 µM)
[2]
  MIC: 0.78 µg/mL (≈ 1.64 µM)
[3]
  MIC: 12.5 µg/mL (≈ 26.3 µM)
[4]
  MIC: 25 µg/mL (≈ 52.6 µM)
[5]
  MIC: 0.78 µg/mL (≈ 1.64 µM)
[6]
  MIC: 25 µg/mL (≈ 52.6 µM)
[7]
  MIC: 6.25 µg/mL (≈ 13.1 µM)

## CC(=O)NC[C@H]1CN(c2ccc(N3CCN(CCCn4c([N+](=O)[O-])cnc4C)CC3)c(F)c2)C(=O)O1
[1]
  MIC: 12.5 µg/mL (≈ 24.8 µM)
[2]
  MIC: 6.25 µg/mL (≈ 12.4 µM)
[3]
  MIC: 12.5 µg/mL (≈ 24.8 µM)
[4]
  MIC: 12.5 µg/mL (≈ 24.8 µM)
[5]
  MIC: 1.56 µg/mL (≈ 3.1 µM)
[6]
  MIC: 1.56 µg/mL (≈ 3.1 µM)
[7]
  MIC: 6.25 µg/mL (≈ 12.4 µM)

## CC(=O)NC[C@H]1CN(c2ccc(N3CCN(C(=O)Cn4c([N+](=O)[O-])cnc4C)CC3)c(F)c2)C(=O)O1
[1]
  MIC: 6.25 µg/mL (≈ 12.4 µM)
[2]
  MIC: 1.56 µg/mL (≈ 3.1 µM)
[3]
  MIC: 6.25 µg/mL (≈ 12.4 µM)
[4]
  MIC: 6.25 µg/mL (≈ 12.4 µM)
[5]
  MIC: 1.56 µg/mL (≈ 3.1 µM)
[6]
  MIC: 3.12 µg/mL (≈ 6.2 µM)
[7]
  MIC: 6.25 µg/mL (≈ 12.4 µM)

## CC(=O)NC[C@H]1CN(c2ccc(N3CCN(CC(O)Cn4c([N+](=O)[O-])cnc4C)CC3)c(F)c2)C(=O)O1 (stereo partly specified)
[1]
  MIC: 3.12 µg/mL (≈ 6.01 µM)
[2]
  MIC: 0.78 µg/mL (≈ 1.5 µM)
[3]
  MIC: 1.56 µg/mL (≈ 3 µM)
[4]
  MIC: 1.56 µg/mL (≈ 3 µM)
[5]
  MIC: 0.39 µg/mL (≈ 0.751 µM)
[6]
  MIC: > 50 µg/mL
[7]
  MIC: 0.39 µg/mL (≈ 0.751 µM)

## CC(=O)NC[C@H]1CN(c2ccc(N3CCN(CCn4c([N+](=O)[O-])cnc4C)CC3)c(F)c2)C(=O)O1
[8]
  Activity: Toxic
[1]
  MIC: 3.12 µg/mL (≈ 6.37 µM)
[2]
  MIC: 0.097 µg/mL (≈ 0.198 µM)
[3]
  MIC: 3.12 µg/mL (≈ 6.37 µM)
[9]
  Activity: Toxic
[4]
  MIC: 3.12 µg/mL (≈ 6.37 µM)
[5]
  MIC: 0.78 µg/mL (≈ 1.59 µM)
[6]
  MIC: 0.78 µg/mL (≈ 1.59 µM)
[10]
  Activity: Non-toxic
[7]
  MIC: 0.78 µg/mL (≈ 1.59 µM)

## CC(=O)NC[C@H]1CN(c2ccc(N3CCN(CC(O)Cn4cnc([N+](=O)[O-])c4)CC3)c(F)c2)C(=O)O1 (stereo partly specified)
[1]
  MIC: 6.25 µg/mL (≈ 12.4 µM)
[2]
  MIC: 3.12 µg/mL (≈ 6.17 µM)
[3]
  MIC: 12.5 µg/mL (≈ 24.7 µM)
[5]
  MIC: 3.12 µg/mL (≈ 6.17 µM)
[6]
  MIC: > 50 µg/mL
[7]
  MIC: 6.25 µg/mL (≈ 12.4 µM)

## CC(=O)NC[C@H]1CN(c2ccc(N3CCN(CCCn4ccnc4[N+](=O)[O-])CC3)c(F)c2)C(=O)O1
[1]
  MIC: 6.25 µg/mL (≈ 12.8 µM)
[2]
  MIC: 6.25 µg/mL (≈ 12.8 µM)
[3]
  MIC: 12.5 µg/mL (≈ 25.5 µM)
[4]
  MIC: 12.5 µg/mL (≈ 25.5 µM)
[5]
  MIC: 0.78 µg/mL (≈ 1.59 µM)
[6]
  MIC: 0.78 µg/mL (≈ 1.59 µM)
[7]
  MIC: 6.25 µg/mL (≈ 12.8 µM)

## CC(=O)NC[C@H]1CN(c2ccc(N3CCN(CCCn4cnc([N+](=O)[O-])c4)CC3)c(F)c2)C(=O)O1
[8]
  Activity: Toxic
[1]
  MIC: 0.78 µg/mL (≈ 1.59 µM)
[2]
  MIC: 0.78 µg/mL (≈ 1.59 µM)
[3]
  MIC: 0.78 µg/mL (≈ 1.59 µM)
[9]
  Activity: Toxic
[4]
  MIC: 0.78 µg/mL (≈ 1.59 µM)
[5]
  MIC: 0.39 µg/mL (≈ 0.797 µM)
[6]
  MIC: 0.78 µg/mL (≈ 1.59 µM)
[10]
  Activity: Non-toxic
[7]
  MIC: 0.78 µg/mL (≈ 1.59 µM)

## CC(=O)NC[C@H]1CN(c2ccc(N3CCN(C(=O)Cn4cnc([N+](=O)[O-])c4)CC3)c(F)c2)C(=O)O1
[1]
  MIC: 12.5 µg/mL (≈ 25.5 µM)
[2]
  MIC: 6.25 µg/mL (≈ 12.8 µM)
[3]
  MIC: 12.5 µg/mL (≈ 25.5 µM)
[4]
  MIC: 25 µg/mL (≈ 51.1 µM)
[5]
  MIC: 1.56 µg/mL (≈ 3.19 µM)
[6]
  MIC: 25 µg/mL (≈ 51.1 µM)
[7]
  MIC: 3.12 µg/mL (≈ 6.37 µM)

## CC(=O)NC[C@H]1CN(c2ccc(N3CCOCC3)c(F)c2)C(=O)O1 [LINEZOLID]
[1]
  MIC: 1.56 µg/mL (≈ 4.62 µM)
[2]
  MIC: 0.78 µg/mL (≈ 2.31 µM)
[3]
  MIC: 3.12 µg/mL (≈ 9.25 µM)
[4]
  MIC: 3.12 µg/mL (≈ 9.25 µM)
[5]
  MIC: 1.56 µg/mL (≈ 4.62 µM)
[6]
  MIC: 1.56 µg/mL (≈ 4.62 µM)
[7]
  MIC: 1.56 µg/mL (≈ 4.62 µM)

## CN[C@H](CC(C)C)C(=O)N[C@H]1C(=O)N[C@@H](CC(N)=O)C(=O)N[C@H]2C(=O)N[C@H]3C(=O)N[C@H](C(=O)N[C@H](C(=O)O)c4cc(O)cc(O)c4-c4cc3ccc4O)[C@H](O)c3ccc(c(Cl)c3)Oc3cc2cc(c3O[C@@H]2O[C@H](CO)[C@@H](O)[C@H](O)[C@H]2O[C@H]2C[C@](C)(N)[C@H](O)[C@H](C)O2)Oc2ccc(cc2Cl)[C@H]1O [VANCOMYCIN]
[1]
  MIC: 0.39 µg/mL (≈ 0.269 µM)
[2]
  MIC: 0.19 µg/mL (≈ 0.131 µM)
[3]
  MIC: 1.56 µg/mL (≈ 1.08 µM)
[4]
  MIC: 0.78 µg/mL (≈ 0.538 µM)
[5]
  MIC: 0.39 µg/mL (≈ 0.269 µM)
[7]
  MIC: 6.25 µg/mL (≈ 4.31 µM)
